Assay results taken from ChEMBL document CHEMBL2413051, “Antibacterial activity of quinoxalines, quinazolines, and 1,5-naphthyridines” (2013).
Converted amounts (≈) assume the structure as drawn. The source made the active and inactive calls. No cut-off for these calls is given here.

Key:
[1] = target: T1, Cell division protein FtsZ (Staphylococcus aureus) (UniProt P0A031); assay: Stimulation of purified Staphylococcus aureus FtsZ polymerization at 40 ug/ml by microtiter plate based light-scattering assay in presence of 10 mM depolymerizing agent GDP
T1 sequence (whole entry): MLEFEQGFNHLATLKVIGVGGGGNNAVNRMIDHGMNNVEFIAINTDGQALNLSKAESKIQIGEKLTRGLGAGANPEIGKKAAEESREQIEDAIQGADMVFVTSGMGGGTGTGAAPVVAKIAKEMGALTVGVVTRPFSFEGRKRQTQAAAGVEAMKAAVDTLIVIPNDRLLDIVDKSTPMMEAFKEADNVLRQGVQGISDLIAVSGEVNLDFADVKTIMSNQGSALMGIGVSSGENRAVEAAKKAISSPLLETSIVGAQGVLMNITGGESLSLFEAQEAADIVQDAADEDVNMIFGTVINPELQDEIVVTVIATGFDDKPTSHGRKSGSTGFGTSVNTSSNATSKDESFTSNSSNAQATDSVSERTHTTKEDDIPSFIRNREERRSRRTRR

Staphylococcus aureus [2] = assay: microbe, parasite or virus in culture; assay type: functional; settings: 8325-4
Enterococcus faecalis [3] = assay: microbe, parasite or virus in culture; assay type: functional; settings: ATCC 19433
Enterococcus faecalis [4] = assay: microbe, parasite or virus in culture; assay type: functional; settings: ATCC 51575
Staphylococcus aureus [5] = assay: microbe, parasite or virus in culture; assay type: functional; settings: ATCC 33591
Staphylococcus aureus [6] = assay: Bactericidal activity against methicillin-sensitive Staphylococcus aureus 8325-4; assay type: functional
How it was run: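 MBC against MSSA strain 8325-4, determined per a previously described method; paired MIC by CLSI broth microdilution, MIC being lowest concentration giving ≥90% growth inhibition.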

[7] = target: T1, Cell division protein FtsZ (Staphylococcus aureus); assay: Stimulation of purified Staphylococcus aureus FtsZ polymerization at 40 ug/ml by microtiter plate based light-scattering assay
Staphylococcus aureus [8] = assay: Bactericidal activity against methicillin-resistant Staphylococcus aureus ATCC 33591; assay type: functional
Enterococcus faecalis [9] = assay: Bactericidal activity against vancomycin-resistant Enterococcus faecalis ATCC 51575; assay type: functional
Enterococcus faecalis [10] = assay: Ratio of MBC to MIC for vancomycin-resistant Enterococcus faecalis ATCC 51575; assay type: functional
How it was run: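 Ratio of MBC to MIC, both in µg/mL. MIC was found by CLSI broth microdilution as the lowest concentration giving ≥90% growth inhibition. MBC was found by a previously described method. Per CLSI, a ratio of 1–2 is read as bactericidal and ≥8 as bacteriostatic.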

Staphylococcus aureus [11] = assay: Ratio of MBC to MIC for methicillin-sensitive Staphylococcus aureus 8325-4; assay type: functional

Row | Structure (SMILES) | Activity [1] | MIC (Staphylococcus aureus [2]) [µg/mL] | MIC (Enterococcus faecalis [3]) [µg/mL] | MIC (Enterococcus faecalis [4]) [µg/mL] | MIC (Staphylococcus aureus [5]) [µg/mL] | MBC (Staphylococcus aureus [6]) [µg/mL] | Activity [7] | MBC (Staphylococcus aureus [8]) [µg/mL] | MBC (Enterococcus faecalis [9]) [µg/mL] | Ratio (Enterococcus faecalis [10]) | Ratio (Staphylococcus aureus [11])
1 | CC(C)(C)c1ccc(-c2ccnc3c(CN)ccnc23)cc1 | Active | > 64 | > 64 | > 64 | > 64 |  |  |  |  |  | 
2 | CC(C)(C)c1ccc(-c2cc(C(N)=O)cc(-c3cnc4ccccc4n3)c2)cc1 | Active | > 64 | > 64 | > 64 | > 64 |  |  |  |  |  | 
3 | C[n+]1cc(-c2ccccc2)nc2ccccc21.[I-] | Active | 4 | 32 | > 64 | 8 |  |  |  |  |  | 
4 | c1ccc2nccnc2c1 [QUINOXALINE] | Active | > 64 | > 64 | > 64 | > 64 |  |  |  |  |  | 
5 | C[n+]1cc(-c2cccc(F)c2)nc2ccccc21.[I-] | Active | 2 | 32 | 32 | 4 |  |  |  |  |  | 
6 | C[n+]1cc(-c2cc(C(=O)NCCO)cc(-c3ccc(C(C)(C)C)cc3)c2)nc2ccccc21.[I-] | Active | 4 | 8 | 8 | 4 |  |  |  |  |  | 
7 | CC[C@H]1OC(=O)[C@H](C)[C@@H](O[C@H]2C[C@@](C)(OC)[C@@H](O)[C@H](C)O2)[C@H](C)[C@@H](O[C@@H]2O[C@H](C)C[C@H](N(C)C)[C@H]2O)[C@](C)(O)C[C@@H](C)C(=O)[C@H](C)[C@@H](O)[C@]1(C)O [ERYTHROMYCIN] |  | 0.13 (≈ 0.177 µM) | 1 (≈ 1.36 µM) | > 64 | > 64 | 32 (≈ 43.6 µM) |  |  |  |  | 
8 | CC(C)(C)c1cccc(-c2cnc3ccccc3n2)c1 | Active | > 64 | > 64 | > 64 | > 64 |  |  |  |  |  | 
9 | CC(C)(C)c1ccc(-c2cc(C(=O)NCCN)cc(-c3cnc4ccccc4n3)c2)cc1 | Active | 4 (≈ 9.42 µM) | 8 (≈ 18.8 µM) | 8 (≈ 18.8 µM) | 4 (≈ 9.42 µM) |  |  |  |  |  | 
10 | Cc1onc(-c2ccccc2)c1C(=O)N[C@@H]1C(=O)N2[C@@H]1SC(C)(C)[C@@H]2C(=O)O [OXACILLIN] |  | 0.06 (≈ 0.149 µM) | 8 (≈ 19.9 µM) | > 64 | > 64 |  |  |  |  |  | 
11 | C[n+]1ccnc2ccccc21.[I-] | Active | 32 | > 64 | > 64 | > 64 |  |  |  |  |  | 
12 | CC(C)(C)c1ccc(-c2cc(C(=O)NCCO)cc(-c3cnc4ccccc4n3)c2)cc1 | Active | > 64 | > 64 | > 64 | > 64 |  |  |  |  |  | 
13 | COC(=O)c1cc(-c2ccc(C(C)(C)C)cc2)cc(-c2cnc3ccccc3n2)c1 | Active | > 64 | > 64 | > 64 | > 64 |  |  |  |  |  | 
14 | CCC[C@@H]1C[C@@H](C(=O)N[C@@H]([C@H]2O[C@H](SC)[C@H](O)[C@@H](O)[C@H]2O)[C@H](C)Cl)N(C)C1 [CLINDAMYCIN] |  | 0.03 (≈ 0.0706 µM) | 2 (≈ 4.71 µM) | > 64 | > 64 |  |  |  |  |  | 
15 | C[n+]1cc(-c2cccc(-c3ccccc3)c2)nc2ccccc21.[I-] | Active | 0.5 | 8 | 8 | 0.5 | 4 | inactive | 4 | 64 | 8 | 8
16 | C[n+]1cc(-c2cc(C(N)=O)cc(-c3ccc(C(C)(C)C)cc3)c2)nc2ccccc21.[I-] | Active | 2 | 4 | 4 | 2 |  |  |  |  |  | 
